In ChEMBL document CHEMBL1157725 (Bioorg Med Chem, 2010):
Active and inactive are the calls of the source. No cut-off for these calls is given here.

Experiments:
KM12 = experiment: Growth inhibition of human KM12 cells after 48 hrs by SRB assay; format: functional; conditions: KM12, 48 h
BT-549 = experiment: Growth inhibition of human BT549 cells after 48 hrs by SRB assay; format: functional; conditions: BT-549, 48 h
In short: (§1)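 This is the NCI cell-line panel. Cells are exposed for 48 h to five concentrations in 10-fold serial dilution. Growth is read by the SRB protein assay, and GI₅₀ is calculated from log dose–response curves.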

A498 = experiment: Growth inhibition of human A498 cells after 48 hrs by SRB assay; format: functional; conditions: A498, 48 h; in short: as §1
[1] = Inhibition of tubulin in rat A10 cells assessed as induction of cellular microtubule disassembly after 18 hrs by indirect immunofluorescence technique; format: cell-based; conditions: A10, 18 h
In short: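 A-10 cells plated on glass coverslips and treated with compound at varying concentrations for 18 h. After fixation, microtubules immunostained with a β-tubulin antibody (indirect immunofluorescence) and nuclei stained with DAPI. Read by fluorescence microscopy. Percentage of cellular microtubule loss estimated visually across the concentration range.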

MOLT-4 = experiment: Growth inhibition of human MOLT4 cells after 48 hrs by SRB assay; format: functional; conditions: MOLT-4, 48 h
PC-3 = experiment: Growth inhibition of human PC3 cells after 48 hrs by SRB assay; format: functional; conditions: PC-3, 48 h; in short: as §1
MCF7 [2] = experiment: Cell cycle arrest in human MCF7 cells by accumulation at G2/M phase at 0.1 uM after 48 hrs by flow cytometry (Rvb=5.9%); format: functional
[3] = Displacement of [3H]colchicine from tubulin at 5 uM by DEAE-cellulose filter method
SF-295 = experiment: Growth inhibition of human SF295 cells after 48 hrs by SRB assay; format: functional; conditions: SF-295, 48 h; in short: as §1
UO-31 = experiment: Growth inhibition of human UO31 cells after 48 hrs by SRB assay; format: functional; conditions: UO-31, 48 h
In short: (§2)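 NCI human tumor cell line panel. Cells exposed for 48 h to five concentrations in a 10-fold serial dilution. Growth inhibition read as total cell protein by sulforhodamine B staining. GI50 calculated from log dose–response curves.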

HCC 2998 = experiment: Growth inhibition of human HCC2998 cells after 48 hrs by SRB assay; format: functional; conditions: HCC 2998, 48 h
SW-620 = experiment: Growth inhibition of human SW620 cells after 48 hrs by SRB assay; format: functional; conditions: SW-620, 48 h; in short: as §2
NCI-H522 = experiment: Growth inhibition of human NCI-H522 cells after 48 hrs by SRB assay; format: functional; conditions: NCI-H522, 48 h
NCI/ADR-RES = experiment: Growth inhibition of human NCI/ADR-RES cells after 48 hrs by SRB assay; format: functional; in short: as §1
MCF7 [4] = experiment: Cell cycle arrest in human MCF7 cells by accumulation at G2/M phase at 10 uM after 48 hrs by flow cytometry (Rvb=5.9%); format: functional
[5] = Growth inhibition of human Hs 578T cells after 48 hrs by SRB assay; format: functional; in short: as §1
SN12C = experiment: Growth inhibition of human SN12C cells after 48 hrs by SRB assay; format: functional; in short: as §2
RXF 393 = experiment: Growth inhibition of human RXF393 cells after 48 hrs by SRB assay; format: functional; conditions: RXF 393, 48 h; in short: as §1
COLO 205 = experiment: Growth inhibition of human COLO205 cells after 48 hrs by SRB assay; format: functional; conditions: COLO 205, 48 h
SK-MEL-2 = experiment: Growth inhibition of human SK-MEL-2 cells after 48 hrs by SRB assay; format: functional; conditions: SK-MEL-2, 48 h; in short: as §2
SNB-19 = experiment: Growth inhibition of human SNB19 cells after 48 hrs by SRB assay; format: functional; conditions: SNB-19, 48 h; in short: as §2
UACC-257 = experiment: Growth inhibition of human UACC257 cells after 48 hrs by SRB assay; format: functional; conditions: UACC-257, 48 h; in short: as §2
MCF7 [6] = experiment: Cell cycle arrest in human MCF7 cells by accumulation at G2/M phase at 5 uM after 48 hrs by flow cytometry (Rvb=5.9%); format: functional
OVCAR-4 = experiment: Growth inhibition of human OVCAR4 cells after 48 hrs by SRB assay; format: functional; conditions: OVCAR-4, 48 h; in short: as §1
HOP-92 = experiment: Growth inhibition of human HOP92 cells after 48 hrs by SRB assay; format: functional; conditions: HOP-92, 48 h
Aorta = experiment: Antiangiogenic activity in rat aortic rings assessed inhibition of sprouts formation at 5 uM after 6 days by aortic ring assay; format: functional, tissue-based
786-0 = experiment: Growth inhibition of human 786-0 cells after 48 hrs by SRB assay; format: functional; conditions: 786-0, 48 h; in short: as §1
OVCAR-5 = experiment: Growth inhibition of human OVCAR5 cells after 48 hrs by SRB assay; format: functional; conditions: OVCAR-5, 48 h; in short: as §1
IGROV-1 = experiment: Growth inhibition of human IGROV1 cells after 48 hrs by SRB assay; format: functional; conditions: IGROV-1, 48 h; in short: as §1
UACC-62 = experiment: Growth inhibition of human UACC62 cells after 48 hrs by SRB assay; format: functional; conditions: UACC-62, 48 h; in short: as §2
SR = experiment: Growth inhibition of human SR cells after 48 hrs by SRB assay; format: functional; in short: as §2
ACHN = experiment: Growth inhibition of human ACHN cells after 48 hrs by SRB assay; format: functional; in short: as §1
OVCAR-8 = experiment: Growth inhibition of human OVCAR8 cells after 48 hrs by SRB assay; format: functional; conditions: OVCAR-8, 48 h; in short: as §1

Question: For `COc1ccc(/C=C/C(=O)c2cc(OC)c(OC)c(OC)c2)cc1B(O)O`, which GI50 (KM12) is on record?
Answer: 15.4 µM

Question: And the GI50 (BT-549)?
Answer: 21 nM

Question: What about the GI50 (A498) of the same compound?
Answer: 4.76 µM

Question: What about the EC50 [1] of the same compound?
Answer: 16.5 µM

Question: What about the GI50 (MOLT-4) of the same compound?
Answer: 3.6 µM

Question: What about the GI50 (PC-3) of the same compound?
Answer: 250 nM

Question: And the Activity (MCF7 [2])?
Answer: 6.4%

Question: And the inhibition [3]?
Answer: 4.4%

Question: And the GI50 (SF-295)?
Answer: 2730 nM

Question: And the GI50 (UO-31)?
Answer: 320 nM

Question: What about the GI50 (HCC 2998) of the same compound?
Answer: 410 nM

Question: What about the GI50 (SW-620) of the same compound?
Answer: 37 nM

Question: What about the GI50 (NCI-H522) of the same compound?
Answer: 200 nM

Question: And the GI50 (NCI/ADR-RES)?
Answer: 50 nM

Question: And the Activity (MCF7 [4])?
Answer: 14%

Question: And the GI50 [5]?
Answer: 46 nM

Question: What about the GI50 (SN12C) of the same compound?
Answer: 460 nM

Question: What about the GI50 (RXF 393) of the same compound?
Answer: 390 nM

Question: And the GI50 (COLO 205)?
Answer: 2200 nM

Question: And the GI50 (SK-MEL-2)?
Answer: 3.33 µM

Question: And the GI50 (SNB-19)?
Answer: < 10 nM

Question: And the GI50 (UACC-257)?
Answer: 4.41 µM

Question: And the Activity (MCF7 [6])?
Answer: 7.4%

Question: And the GI50 (OVCAR-4)?
Answer: 2060 nM

Question: And the GI50 (HOP-92)?
Answer: 380 nM

Question: What about the inhibition (Aorta) of the same compound?
Answer: Active

Question: And the GI50 (786-0)?
Answer: 390 nM

Question: What about the GI50 (OVCAR-5) of the same compound?
Answer: 1810 nM

Question: And the GI50 (IGROV-1)?
Answer: 88 nM

Question: And the GI50 (UACC-62)?
Answer: 34 nM

Question: And the GI50 (SR)?
Answer: 2180 nM

Question: What about the GI50 (ACHN) of the same compound?
Answer: 520 nM

Question: And the GI50 (OVCAR-8)?
Answer: 300 nM
